Measurements: paper PMC9043816 (RSC Advances, 2021)
“And” between values parts separate entries of the source, which are not always exact repeats. Equal entries are not always repeated. Where two headings read alike, the source gives them in different places.

How the values were obtained:
[1] = test system: human tongue carcinoma cell line (SCC-15); test: MTS cytotoxicity assay, SCC-15; format: cell-based
Summary of the method: (§1)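 Cells grown in DMEM or RPMI 1640 with 10% FBS and penicillin/streptomycin (37 °C, 5% CO2), seeded at 4000–6000 cells per mL, then after 24 h treated for 48 h with several concentrations (DMSO stock 100 mM). Medium replaced, MTS added for 3 h at 37 °C, A492 read. Inhibition % relative to untreated and blank; IC50 by curve fitting; at least three wells per concentration.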

[2] = test system: human hepatoma carcinoma cell lines (HepG2); test: MTS cytotoxicity assay, HepG2; format: cell-based
Summary of the method: as §1

[3] = test system: human breast carcinoma cell line (MCF-7); test: MTS cytotoxicity assay, MCF-7; format: cell-based
Summary of the method: as §1

[4] = test system: human cervical carcinoma cell line (HeLa); test: MTS cytotoxicity assay, HeLa; format: cell-based
Summary of the method: as §1

[5] = test system: HeLa cells; test: 7-AAD/annexin V flow cytometry apoptosis assay; format: cell-based, human; details: 100 nM
Summary of the method: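 HeLa cells seeded at 1 × 10^5 cells per mL, grown overnight, then exposed to test compound (25, 50 or 100 nM final) for 24, 36 or 48 h. Cells were washed in cold PBS, trypsinized, and stained with annexin V-FITC plus 7-AAD for 15 min at room temperature in the dark. Analysed by flow cytometry; apoptotic % = early (annexin V+) plus late (annexin V+/7-AAD+).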

[6] = test system: human umbilical vein endothelial cells (HUVEC); test: MTS cytotoxicity assay, HUVEC normal cells; format: cell-based; details: read-out: IC50 HUVEC, 48 h treatment
Summary of the method: as §1

[7] = test system: p53; test: Western blotting, p53 expression in HeLa cells; format: cell-based, human; details: 25 nM, 50 nM and 100 nM, 48 h
Summary of the method: (§2)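 HeLa cells seeded at 1 × 10^5 cells per mL overnight, then given test compound (25, 50, 100 nM final) for 48 h. Lysed on ice 20 min; protein quantified by BCA. Equal protein run on SDS-PAGE and transferred to PVDF, then blocked in 5% nonfat milk. Primary antibodies (p53, Bcl-2, Bax, GAPDH loading) overnight at 4 °C; peroxidase secondary 2 h; chemiluminescent detection.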

[8] = test system: Bcl-2; test: Western blotting, Bcl-2 expression in HeLa cells; format: cell-based, human; details: 25 nM, 50 nM and 100 nM, 48 h
Summary of the method: as §2

[9] = test system: HeLa cells; test: Wound healing assay; format: cell-based, human; details: serum starved
Summary of the method: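 HeLa cells seeded at 2.5 × 10^5 cells per mL and grown to about 90% confluence; monolayer scratched with p10 tips, washed twice in PBS. Serum-free medium with test compound (25, 50, 100 nM final) or DMSO for 48 h. Gaps photographed at 0, 24, 48 h (10× magnification); healing rate from change in wound area; three independent experiments.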

[10] = test system: Bax; test: Western blotting, Bax expression in HeLa cells; format: cell-based, human; details: 25 nM, 50 nM and 100 nM, 48 h
Summary of the method: as §2

[11] = test system: BT20 cells; details: 200 mg kg^−1, i.p.; cited from earlier work
[12] = test system: 94 different cancer cell lines; details: read-out: IC50 values against 94 different cancer cell lines; in vitro; cited from earlier work
[13] = test system: Bel-7402, MCF-7 and MIA-PaCa cells; details: 250 mg kg^−1, i.p.; cited from earlier work
[14] = test system: normal cells, such as HFL, PrEC, HMEC and HUVEC; details: unless its concentration exceeded 5–10 μM; cited from earlier work
[15] = Homo sapiens, SCC-15, 48 h, read-out: IC50 SCC-15, MTS, 48 h treatment
[16] = Homo sapiens, HepG2, 48 h, read-out: IC50 HepG2, MTS, 48 h treatment
[17] = Homo sapiens, MCF7, 48 h, read-out: IC50 MCF-7, MTS, 48 h treatment
[18] = Homo sapiens, HeLa, 48 h, read-out: IC50 HeLa, MTS, 48 h treatment

| Structure (SMILES) | IC50 [1, 15] | IC50 [2, 16] | IC50 [3, 17] | IC50 [4, 18] | other results |
| --- | --- | --- | --- | --- | --- |
| COc1ccc(C[S+]([O-])c2ccc3ccccc3c2)cc1N (stereo not shown) [12a, 2-Methoxy-5-((naphthalen-2-ylsulfinyl)methyl)aniline] | 148 ± 27 nM | 434 ± 38 nM | 681 ± 48 nM | 173 ± 31 nM |  |
| COc1ccc(CS(=O)(=O)c2ccc3ccccc3c2)cc1N [12b, 2-Methoxy-5-((naphthalen-2-ylsulfonyl)methyl)aniline] | 28 ± 6 nM | 43 ± 7 nM | 110 ± 14 nM | 30 ± 5 nM |  |
| COc1ccc(C[S+]([O-])c2ccc3cc(Br)ccc3c2)cc1N (stereo not shown) [12c, 5-(((6-Bromonaphthalen-2-yl)sulfinyl)methyl)-2-methoxyaniline] | 264 ± 27 nM | 1310 ± 91 nM | 858 ± 88 nM | 92 ± 9 nM |  |
| COc1ccc(CS(=O)(=O)c2ccc3cc(Br)ccc3c2)cc1N [12d, 5-(((6-Bromonaphthalen-2-yl)sulfonyl)methyl)-2-methoxyaniline] | 78 ± 2 nM | 402 ± 35 nM | 95 ± 8 nM | 64 ± 5 nM |  |
| COc1ccc(CSc2ccc3ccccc3c2)cc1N [12e, 2-Methoxy-5-((naphthalen-2-ylthio)methyl)aniline] | 2210 ± 314 nM | 42600 ± 3810 nM | 17500 ± 2320 nM | 4060 ± 316 nM |  |
| COc1ccc(C[S+]([O-])c2ccc3ccccc3c2)cc1NCC(=O)O (stereo not shown) [15a, (2-Methoxy-5-((naphthalen-2-ylsulfinyl)methyl)phenyl)glycine] | 722 ± 29 nM | 5080 ± 318 nM | 2030 ± 73 nM | 230 ± 4 nM |  |
| COc1ccc(CS(=O)(=O)c2ccc3ccccc3c2)cc1NCC(=O)O [15b, (2-Methoxy-5-((naphthalen-2-ylsulfonyl)methyl)phenyl)glycine] |  |  |  |  | apoptotic values (early and late apoptotic states) ([5]; 24 h): 9.2%; apoptotic values (early and late apoptotic states) ([5]; 36 h): 30.2%; apoptotic values (early and late apoptotic states) ([5]; 48 h): 53.2%; IC50 ([1]; read-out: IC50 SCC-15, MTS, 48 h treatment): 15 ± 2 nM; IC50 ([2]; read-out: IC50 HepG2, MTS, 48 h treatment): 390 ± 13 nM; IC50 [6]: 1060 ± 48 nM; levels of the proapoptotic protein p53 [7]: increased significantly; expression of antiapoptotic protein Bcl-2 [8]: down-regulation; Wound healing rate ([9]; 25 nM, 24 h, control 46.4): 20.0% and 20.0 ± 3.5 %; Wound healing rate ([9]; 25 nM, 48 h, control 70.8): 32.0% and 32.0 ± 6.1 %; Wound healing rate ([9]; 50 nM, 24 h, control 46.4): 13.2 ± 2.2 %; Wound healing rate ([9]; 50 nM, 48 h, control 70.8): 15.5 ± 3.4 %; Wound healing rate ([9]; 100 nM, 24 h, control 46.4): 3.9% and 3.9 ± 3.0 %; Wound healing rate ([9]; 100 nM, 48 h, control 70.8): 4.4% and 4.4 ± 2.7 %; IC50 ([3]; read-out: IC50 MCF-7, MTS, 48 h treatment): 29 ± 1 nM; IC50 ([4]; read-out: IC50 HeLa, MTS, 48 h treatment): 64 ± 5 nM; expression of proapoptotic protein Bax [10]: up-regulation |
| COc1cc(OC)c(/C=C/S(=O)(=O)Cc2ccc(OC)c(NCC(=O)O)c2)c(OC)c1 [Rigosertib, reference compound] | 35 ± 3 nM | 108 ± 17 nM | 22 ± 3 nM | 65 ± 5 nM | tumor growth in mouse xenograft model [11]: remarkably inhibit tumor growth; IC50 [12]: 50 to 250 nM; tumor growth in mouse xenograft models [13]: significantly suppress tumor growth; anti-proliferative effect on normal cells [14]: little or no anti-proliferative effect |
